Activity calls are given as the source filed them. The rule behind the calls is not given here.
The molecules below were run on HEp-2 (assay: Cytotoxicity against human HEp-2 cells assessed as decrease in cell integrity at 100 uM by LDH assay). Details: hep-2, 100 µM.
Assay type: cell-based
Design: scale not given: the % may be the effect or the level left
Outline: (§1)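 HEp-2 cells were seeded at 5000/well and treated 24 h later at two doses, with 1% DMSO and media-only controls, in triplicate, for 8 h. Maximum-release wells were lysed with 0.8% Triton X-100 45 min before supernatant collection. Supernatant was incubated with CytoTox reagent for 30 min, then stop solution, and read at A490. Extracellular LDH is given as % of maximum release.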

Q: Which Activity does the source give for `CCC(C)C(NC(=O)C(C)n1cccc(NC(=O)OC(C)(C)C)c1=O)P(=O)(Oc1ccccc1)Oc1ccccc1` (centres undefined) here?
A: < 10%

These molecules were tested on HEp-2 (assay: Cytotoxicity against human HEp-2 cells assessed as reduction in MTS absorbance at 100 uM by MTS assay). Details: hep-2, 100 µM.
Assay type: cell-based
Design: scale not given: the % may be the effect or the level left
Outline: (§2)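 HEp-2 cells were seeded at 5000/well and treated 24 h later with compound (two doses) alongside 1% DMSO and media controls, in triplicate. After 24 h treatment, medium was replaced with fresh supplemented DMEM. MTS/PMS was added for 4 h and absorbance read at 490 nm. Results are expressed as % MTS reduction relative to 1% DMSO-treated cells.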

Q: How did the Activity turn out when `CC(C)C(NC(=O)C(C)n1cccc(NC(=O)Oc2ccccc2)c1=O)P(=O)(Oc1ccccc1)Oc1ccccc1` (centres undefined) was run?
A: <= 25%

Q: For `CC(C)C(NC(=O)[C@@H]1CCCN1C(=O)[C@@H](NC(=O)NC(C)(C)C)C(C)(C)C)P(=O)(Oc1ccccc1)Oc1ccccc1` (some centres undefined), which Activity is on record?
A: Toxic

Q: For `CCC(C)C(NC(=O)C(C)n1cccc(NC(=O)OC(C)(C)C)c1=O)P(=O)(Oc1ccccc1)Oc1ccccc1` (centres undefined), which Activity is on record?
A: <= 25%

Q: `CC(C)C(NC(=O)Cn1cccc(NC(=O)Oc2ccccc2)c1=O)P(=O)(Oc1ccccc1)Oc1ccccc1` (centres undefined) was tested. Which Activity did it give?
A: <= 25%

These molecules were tested on Chlamydia trachomatis (assay: Antibacterial activity against Chlamydia trachomatis D (D/UW-3/Cx; CtD) infected in HEp-2 cells assessed as reduction in bacterial titer at 50 to 100 uM measured after 44 hrs). Details: dose 50-100 µM.
Assay type: functional, organism-based
Outline: (§3)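 C. trachomatis D was grown in HEp-2 cells and C. pecorum G in McCoy B cells, in high-glucose DMEM with 10% heat-inactivated FCS, 4 mM alanyl-glutamine, streptomycin and gentamicin. Cells were seeded at 20,000/well 24 h before infection, at MOI 12 (CtD) or MOI 4 (CpG). Infection was synchronised by centrifugation at 500×g, 28 °C, 30 min. Dose series added 16 h PI, with 1% DMSO and media controls. Read-out was IFU/mL; n=3.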

Q: How did the Activity turn out when `CC(C)C(NC(=O)C(C)n1cccc(NC(=O)Oc2ccccc2)c1=O)P(=O)(Oc1ccccc1)Oc1ccccc1` (centres undefined) was run?
A: Active

Q: `CC(C)C(NC(=O)Cn1cccc(NC(=O)Oc2ccccc2)c1=O)P(=O)(Oc1ccccc1)Oc1ccccc1` (centres undefined) was tested. Which Activity did it give?
A: Active

The molecules below were run on HEp-2 (assay: Cytotoxicity against human HEp-2 cells assessed as decrease in cell integrity at 25 uM by LDH assay). Details: hep-2, 25 µM.
Assay type: cell-based
Design: scale not given: the % may be the effect or the level left
Outline: as §1

Q: For `CC(C)C(NC(=O)[C@@H]1CCCN1C(=O)[C@@H](NC(=O)NC(C)(C)C)C(C)(C)C)P(=O)(Oc1ccccc1)Oc1ccccc1` (some centres undefined), which Activity is on record?
A: <= 3.4%

These molecules were tested against T1, Probable periplasmic serine endoprotease DegP-like (Chlamydia trachomatis, UniProt P18584) (assay: Inhibition of recombinant ctHtrA serine protease using MeOCoum-ENLHLPLPI1F-D as substrate pretreated for 10 min followed by substrate addition and measured after 30 minutes). Details: not given.
T1 sequence (P18584 whole entry): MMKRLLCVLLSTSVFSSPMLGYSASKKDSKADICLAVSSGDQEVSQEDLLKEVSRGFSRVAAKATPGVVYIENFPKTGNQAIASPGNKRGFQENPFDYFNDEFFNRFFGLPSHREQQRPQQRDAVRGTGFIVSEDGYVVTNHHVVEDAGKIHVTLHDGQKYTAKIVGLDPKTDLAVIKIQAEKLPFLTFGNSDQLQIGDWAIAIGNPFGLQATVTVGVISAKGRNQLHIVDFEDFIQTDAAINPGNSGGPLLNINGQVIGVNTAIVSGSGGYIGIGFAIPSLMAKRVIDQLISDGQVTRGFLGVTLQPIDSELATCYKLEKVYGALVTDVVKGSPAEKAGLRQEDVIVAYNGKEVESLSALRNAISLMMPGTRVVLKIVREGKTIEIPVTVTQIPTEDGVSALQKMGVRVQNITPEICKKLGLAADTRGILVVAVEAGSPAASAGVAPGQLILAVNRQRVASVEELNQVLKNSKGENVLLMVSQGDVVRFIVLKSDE
Outline: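 Recombinant CtHtrA was tested against a six-dose inhibitor series in 50 mM Tris, 20 mM MgCl₂, pH 7.0. Plates were shaken before each of multiple reads per well. Each dose was run in triplicate, with a JO146 dose series (n=3) and DMSO controls (n=6). Relative inhibition is IC50(JO146)/IC50(compound), because IC50 varied between batches.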

Q: How did the IC50 turn out when `CC(C)C(NC(=O)C(C)n1cccc(NC(=O)Oc2ccccc2)c1=O)P(=O)(Oc1ccccc1)Oc1ccccc1` (centres undefined) was run?
A: 41.8 µM

Q: For `CCC(C)C(NC(=O)C(C)n1cccc(NC(=O)OC(C)(C)C)c1=O)P(=O)(Oc1ccccc1)Oc1ccccc1` (centres undefined), which IC50 is on record?
A: 128 µM

What follows are molecules tested on Chlamydia trachomatis (assay: Antibacterial activity against Chlamydia trachomatis D (D/UW-3/Cx; CtD) infected in HEp-2 cells assessed as log reduction in infectivity unit at 25 uM measured after 44 hrs). Details: not given.
Assay type: functional
Outline: as §3

Q: How did the Activity turn out when `CC(C)C(NC(=O)C(C)n1cccc(NC(=O)Oc2ccccc2)c1=O)P(=O)(Oc1ccccc1)Oc1ccccc1` (centres undefined) was run?
A: Active

Q: How did the Activity turn out when `CCC(C)C(NC(=O)C(C)n1cccc(NC(=O)OC(C)(C)C)c1=O)P(=O)(Oc1ccccc1)Oc1ccccc1` (centres undefined) was run?
A: Active

Q: Which Activity does the source give for `CC(C)C(NC(=O)Cn1cccc(NC(=O)Oc2ccccc2)c1=O)P(=O)(Oc1ccccc1)Oc1ccccc1` (centres undefined) here?
A: Active

These molecules were tested on Chlamydia pecorum (assay: Antibacterial activity against Chlamydia pecorum G (MC/MarsBar;CpG) infected in McCoy B cells assessed as reduction in bacterial titer at 50 to 100 uM measured after 44 hrs). Details: VR629 G (MC/MarsBar;CpG), dose 50-100 µM.
Assay type: functional, organism-based
Outline: as §3

Q: For `CC(C)C(NC(=O)C(C)n1cccc(NC(=O)Oc2ccccc2)c1=O)P(=O)(Oc1ccccc1)Oc1ccccc1` (centres undefined), which Activity is on record?
A: Active

Q: With `CC(C)C(NC(=O)Cn1cccc(NC(=O)Oc2ccccc2)c1=O)P(=O)(Oc1ccccc1)Oc1ccccc1` (centres undefined) as the molecule, how does the Activity read?
A: Active

Each molecule was assayed on Chlamydia pecorum (assay: Antibacterial activity against Chlamydia pecorum G (MC/MarsBar;CpG) infected in McCoy B cells assessed as log reduction in infectivity unit at 25 uM measured after 44 hrs). Details: VR629 G (MC/MarsBar;CpG).
Assay type: functional, organism-based
Outline: as §3

Q: Which Activity does the source give for `CC(C)C(NC(=O)C(C)n1cccc(NC(=O)Oc2ccccc2)c1=O)P(=O)(Oc1ccccc1)Oc1ccccc1` (centres undefined) here?
A: Active

Q: Which Activity does the source give for `CCC(C)C(NC(=O)C(C)n1cccc(NC(=O)OC(C)(C)C)c1=O)P(=O)(Oc1ccccc1)Oc1ccccc1` (centres undefined) here?
A: Active

Q: `CC(C)C(NC(=O)Cn1cccc(NC(=O)Oc2ccccc2)c1=O)P(=O)(Oc1ccccc1)Oc1ccccc1` (centres undefined) was tested. Which Activity did it give?
A: Active

These molecules were tested on HEp-2 (assay: Cytotoxicity against human HEp-2 cells assessed as reduction in MTS absorbance at 25 uM by MTS assay). Details: hep-2, 25 µM.
Assay type: cell-based
Outline: as §2

Q: How did the Activity turn out when `CC(C)C(NC(=O)[C@@H]1CCCN1C(=O)[C@@H](NC(=O)NC(C)(C)C)C(C)(C)C)P(=O)(Oc1ccccc1)Oc1ccccc1` (some centres undefined) was run?
A: Non-Toxic

— ChEMBL document CHEMBL4840314, “Optimization of peptide-based inhibitors targeting the HtrA serine protease in Chlamydia: Design, synthesis and biological evaluation of pyridone-based and N-Capping group-modified analogues” (Eur J Med Chem, 2021)
